# Experiments:
# [1] = molecular target: Telomerase reverse transcriptase (Homo sapiens, UniProt O14746); assay: Inhibition of telomerase in human SW1116 cells after 24 hrs by TRAP-PCR-ELISA assay; assay type: cell-based, SW 1116
# In short: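 Cells kept in DMEM with 10% FBS, streptomycin and penicillin at 37 °C, 5% CO2. Lysed in RIPA on ice for 30 min, supernatant cleared at 12,000g. Extract used in a TRAP kit, 35 PCR cycles, ELISA read at 490 nm. Mean ± SD.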
# [2] = system: HepG2; assay: Antiproliferative activity against human HepG2 cells after 48 hrs by MTT assay; assay type: functional, cell-based; settings: HepG2, 48 h
# In short: (§1)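 1×10^4 cells/well seeded and held 24 h at 37 °C, 5% CO2. Viability read after 48 h by MTT (4 h, 37 °C), DMSO solubilization, A570. Three independent experiments, mean ± SD.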
# [3] = system: HeLa; assay: Antiproliferative activity against human HeLa cells after 48 hrs by MTT assay; assay type: functional, cell-based; in short: as §1
# [4] = system: BGC-823; assay: Antiproliferative activity against human BGC823 cells after 48 hrs by MTT assay; assay type: functional, cell-based; settings: BGC-823, 48 h; in short: as §1
# [5] = Antiproliferative activity against human SW1116 cells after 48 hrs by MTT assay; assay type: functional, cell-based; settings: SW 1116, 48 h; in short: as §1
# Sequence of Telomerase reverse transcriptase (O14746 whole entry): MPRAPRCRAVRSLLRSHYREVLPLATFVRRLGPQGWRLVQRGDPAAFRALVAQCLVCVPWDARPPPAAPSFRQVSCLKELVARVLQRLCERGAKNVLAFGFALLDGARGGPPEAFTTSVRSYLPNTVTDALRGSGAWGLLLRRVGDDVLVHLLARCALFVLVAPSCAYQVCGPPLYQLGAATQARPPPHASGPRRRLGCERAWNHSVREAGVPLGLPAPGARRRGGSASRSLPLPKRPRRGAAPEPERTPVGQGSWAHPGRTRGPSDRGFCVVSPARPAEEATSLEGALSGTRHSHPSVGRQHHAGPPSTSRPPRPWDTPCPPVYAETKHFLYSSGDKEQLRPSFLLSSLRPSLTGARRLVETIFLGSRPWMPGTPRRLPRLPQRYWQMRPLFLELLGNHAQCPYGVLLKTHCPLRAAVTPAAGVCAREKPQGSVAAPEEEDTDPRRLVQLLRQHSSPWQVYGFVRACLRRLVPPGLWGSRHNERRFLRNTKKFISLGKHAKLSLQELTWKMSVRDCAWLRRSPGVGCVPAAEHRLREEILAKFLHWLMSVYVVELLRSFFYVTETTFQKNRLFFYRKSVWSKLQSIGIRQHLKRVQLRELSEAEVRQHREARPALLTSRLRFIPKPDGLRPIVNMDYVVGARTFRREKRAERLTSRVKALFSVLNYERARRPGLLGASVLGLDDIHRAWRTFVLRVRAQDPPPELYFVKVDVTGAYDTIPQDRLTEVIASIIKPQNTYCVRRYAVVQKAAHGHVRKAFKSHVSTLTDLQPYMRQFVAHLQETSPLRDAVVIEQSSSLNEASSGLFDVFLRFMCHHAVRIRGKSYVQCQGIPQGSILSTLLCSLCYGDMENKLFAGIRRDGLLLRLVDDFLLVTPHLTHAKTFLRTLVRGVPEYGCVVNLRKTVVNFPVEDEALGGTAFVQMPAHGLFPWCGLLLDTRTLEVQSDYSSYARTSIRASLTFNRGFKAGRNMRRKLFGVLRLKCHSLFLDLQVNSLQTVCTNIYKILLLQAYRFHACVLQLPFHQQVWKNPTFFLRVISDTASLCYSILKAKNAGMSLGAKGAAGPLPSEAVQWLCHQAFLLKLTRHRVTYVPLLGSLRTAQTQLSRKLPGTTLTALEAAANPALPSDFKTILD
SMILES,IC50 [1] [µM],IC50 [2] [µM],IC50 [3] [µM],IC50 [4] [µM],IC50 [5] [µM]
c1ccc(CSc2nnc(-c3ccc4c(c3)OCCO4)o2)cc1,8.21,32.1,40.3,33.6,31.5
Cc1cccc(CSc2nnc(-c3ccc4c(c3)OCCO4)o2)c1,3.26,33.4,32.8,31.2,27.2
O=[N+]([O-])c1ccc(CSc2nnc(-c3ccc4c(c3)OCCO4)o2)cc1,2.71,35.4,27.5,23,14.6
Fc1ccccc1CSc1nnc(-c2ccc3c(c2)OCCO3)o1,2.93,24,41.6,28.9,21.9
O=[N+]([O-])c1ccccc1CSc1nnc(-c2ccc3c(c2)OCCO3)o1,12.1,38.1,32.7,23.3,20.8
Cc1ccc(CSc2nnc(-c3ccc4c(c3)OCCO4)o2)cc1,5.04,41.9,45.4,31.6,32.5
Fc1ccc(CSc2nnc(-c3ccc4c(c3)OCCO4)o2)cc1,3.67,38,41.2,28.7,21.6
O=[N+]([O-])c1cccc(CSc2nnc(-c3ccc4c(c3)OCCO4)o2)c1,4.65,38.3,35.6,23.7,30.1
Clc1ccc(CSc2nnc(-c3ccc4c(c3)OCCO4)o2)cc1,2.91,28.8,28.5,22.6,28.4
Ic1ccc(CSc2nnc(-c3ccc4c(c3)OCCO4)o2)cc1,3.66,31.2,31.1,22.7,29.2
Cc1ccccc1CSc1nnc(-c2ccc3c(c2)OCCO3)o1,1.27,22,19,22.6,23.9
Brc1ccccc1CSc1nnc(-c2ccc3c(c2)OCCO3)o1,2.02,19.9,22.4,21.2,14.1
Brc1cccc(CSc2nnc(-c3ccc4c(c3)OCCO4)o2)c1,2.45,24.9,25.9,20.6,20.1
Brc1ccc(CSc2nnc(-c3ccc4c(c3)OCCO4)o2)cc1,1.66,8.54,23.6,22.2,24.5
Clc1ccccc1CSc1nnc(-c2ccc3c(c2)OCCO3)o1,5.89,22.6,36.8,22.5,29.5
Clc1cccc(CSc2nnc(-c3ccc4c(c3)OCCO4)o2)c1,2.34,33.4,31.8,26.9,25.2
Fc1cccc(F)c1CSc1nnc(-c2ccc3c(c2)OCCO3)o1,15.8,41.6,43.2,36.1,36.3
Fc1ccc(CSc2nnc(-c3ccc4c(c3)OCCO4)o2)c(F)c1,2.44,38.7,41.7,30.3,29.6
Ic1ccccc1CSc1nnc(-c2ccc3c(c2)OCCO3)o1,1.83,7.21,20,18.9,12.2
O=c1[nH]cc(F)c(=O)[nH]1 [FLUOROURACIL],,,110,100,95.2
